# TRPC4 PAM – positive allosteric modulators of TRPC4, primary screen, cell-based, mouse TRPC4beta, HEK293 mu-opioid, Fluo-4 calcium | Short transient receptor potential channel 4 (Mus musculus), Q9QUQ5 | DAMGO EC20, Fluo-4 Ca2+ flux; active compounds read high | B-score at 10 µM | 0.42% of 310,000 active | AID 2227, 2009;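 active means B-score of calcium response area above 5 SD of library B-scores, with initial fluorescence ratio within 5 SD of library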
# TRPC4 block – inhibitors of mouse TRPC4 channel, primary screen, Fluo4 calcium, HEK293 TRPC4beta/mu-opioid cells; Short transient receptor potential channel 4 (Mus musculus), Q9QUQ5; DAMGO-evoked Fluo4 calcium flux; active compounds read low; B-score at 10 µM; 0.39% of 300,000 active;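 active means B-score over 3 SD under the library average, no early fluorescence shift, positive overall ratio signal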
#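 Test system – stable TRPC4beta/mu-opioid receptor HEK293 cells · Probe or stimulus – DAMGO, a submaximal dose followed by a maximal one · Dosing – one concentration per compound · Signal – Fluo4 calcium fluorescence by kinetic imaging, 5 s 1 Hz baseline · Evaluation – per-well B score of integrated baseline-normalized Fluo4 ratio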
# TRPC4 act – activators of mouse TRPC4 channel, primary screen, Fluo4 calcium, HEK293 TRPC4beta/mu-opioid cells; Short transient receptor potential channel 4 (Mus musculus), Q9QUQ5; Fluo4 calcium fluorescence; active compounds read high; B-score at 10 µM; 0.49% of 310,000 active;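 active means B-score above 5 SD of library B-scores, and initial fluorescence ratio not above library mean plus 5 SD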;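 further: positive B-score marks a calcium rise read as TRPC4 activation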
#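 Assay system: HEK293 stable line with TRPC4beta plus mu-opioid receptor. Times: dye 45 min RT, read 110 s. Measured by: kinetic Fluo4 calcium fluorescence. Measure: B score of integrated ratio. Controls: assay buffer as low control, maximal DAMGO as high control.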
# CR mimetic SO – reduction of superoxide in aged yeast, primary screen, HTS; S. cerevisiae aged cells, superoxide DHE fluorescence; active compounds read low; superoxide response (% of plate mean), % at 10 µM; 0.18% of 330,000 active; AID 2690, 2010;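 active means superoxide response under a set limit, about three screen SD below normal, cut at about 65% in these data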;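 further: yeast aged for seven days with compound at 30 °C before DHE staining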
# TRPC6 activator – mouse TRPC6 channel activators, primary screen, cell-based, HEK293, membrane potential dye; HEK293-TRPC6 membrane potential dye fluorescence; active compounds read high; 0.13% of 310,000 active; B-score at 10 µM;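 active means B-score of the integrated fluorescence ratio above library mean plus 3 SD, and starting fluorescence ratio within library mean plus 5 SD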;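 further: higher score means more depolarization so channel activation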
# TRPC6 inhibitor – mouse TRPC6 channel inhibitors, primary screen, cell-based, HEK293, membrane potential dye. ACh-evoked depolarization; active compounds read low. AID 2553, 2010. Short transient receptor potential channel 6 (Mus musculus), Q61143. 1.1% of 310,000 active. B-score at 10 µM;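 active means B-score under library mean minus 3 SD, initial fluorescence not abnormally high, positive integrated signal ratio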;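 further: B-score derived from integrated fluorescence ratio over the kinetic read; more negative B-score means stronger inhibition of depolarization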
# A number is an active result; – = inactive; · = no result given. Most compounds without a hit are left out; they make up all but 2.3% or so of the library.
SMILES,TRPC4 PAM,TRPC4 block,TRPC4 act,CR mimetic SO,TRPC6 activator,TRPC6 inhibitor
CCCn1c(=O)c2sccc2n2c(CCCC(=O)NC3CCN(Cc4ccccc4)CC3)nnc12,16,–,–,–,–,–
COc1ccc(C(=O)N2CCN(c3c(C)cccc3C)CC2)cc1OC,17,–,–,–,–,–
Cc1ccc2c(C)c(C(=O)N3CCC(O)(c4ccccc4)CC3)oc2c1C,13,–,–,–,–,–
COc1ccc(OCCCN2CCCCCC2)cc1,–,–,–,–,–,–
Cc1ccc(/C=C/C(=O)NC2CCCCCCC2)o1,27,–,–,–,–,–
COC(=O)c1sc(-c2ccc(C(C)(C)C)cc2)cc1NC(=O)c1ccccc1C(=O)O,12,–,–,–,–,–
c1ccc2[nH]c(CCCCc3nc4ccccc4[nH]3)nc2c1,–,-6,–,–,–,–
COc1ccccc1CCC(=O)N(CCC1=CCCCC1)c1c(N)n(Cc2ccccc2)c(=O)[nH]c1=O,–,–,–,–,–,–
Nc1[nH]n2c(=O)cc(-c3ccccc3)nc2c1N=Nc1ccc(S(N)(=O)=O)cc1,–,–,–,–,–,–
O=C(COc1ccccc1Cl)NCCCNC(=O)c1ccccn1,–,–,–,–,–,–
CCC(=O)N(C)CCc1cc2c(c(OC)c1/C=N/NC(=O)c1ccc(Br)cc1)OCO2,–,-7,–,–,–,–
CCCOc1ccc(C2=CSC3=NCCN23)cc1[N+](=O)[O-],–,–,–,–,–,-6.2
CCOC(=O)[C@@H]1CCN(Cc2ccccc2)C[C@H]1c1ccccc1,–,-7,–,–,–,–
C/C(=N\NC(=O)c1cccc(S(=O)(=O)N2CCCCC2)c1)c1ccc(C)o1,–,–,–,–,–,–
COc1cc(/C=N/NC(=O)CCN2CCN(c3ccccc3)CC2)cc(OC)c1OC,–,–,–,–,–,–
COc1ccc(/C=C/C(=O)NC(=S)NNC(=O)c2c(-c3ccccc3)noc2C)cc1,–,–,–,–,–,–
CC(=O)OC1CC(C)(C)N(OC(=O)CCCN2C(=O)c3ccccc3C2=O)C(C)(C)C1,–,–,–,–,–,–
CC(/C=C1\SC(=S)N(C(C(=O)O)C(C)C)C1=O)=C\c1ccccc1 (centres undefined),–,-6,–,–,–,–
CN(CCOc1ccc(Cl)c(Cl)c1)Cc1ccccc1,–,–,–,–,–,–
COc1ccc(NC(=O)CCN2C(=O)c3ccccc3S2(=O)=O)c(OC)c1,–,–,–,–,–,–
O=C(CCCCn1c(=O)[nH]c2ccccc2c1=O)NC1CCN(Cc2ccccc2)CC1,–,–,86,–,–,–
O=C(NCc1cccc(C(F)(F)F)c1)c1ccc[nH]1,–,–,–,–,–,–
CCOC(=O)c1nnc2cc(C)nn2c1C,–,–,–,–,–,–
COc1ccc2c(Cl)c(-c3nnc4n3CCCCC4)sc2c1,–,–,167,–,–,–
O=C(COc1ccc(Br)cc1)NCCNC(=O)c1ccccn1,–,–,–,–,–,–
SMILES,TRPC4 PAM,TRPC4 block,TRPC4 act,CR mimetic SO,TRPC6 activator,TRPC6 inhibitor
CCN(CC)CCCOc1ccc(Cl)c(Cl)c1,24,–,46,–,–,–
COc1cccc(-c2noc(CCC(=O)Nc3cccnc3)n2)c1,–,–,–,–,–,–
COc1cccc(NC(=S)N2CCCN(Cc3ccc(F)cc3)C2)c1,–,–,45,–,–,–
CC(=O)c1ccc(OCCCC(=O)Nc2ccc3c(c2)OCCO3)cc1,·,·,·,–,·,·
CCOc1ccccc1CNC(=O)CCc1cn(CC)c2ccccc12,–,–,–,–,–,–
CC(=O)c1nnn(-c2nc(N)nc(N(c3ccccc3)c3ccccc3)n2)c1C,–,–,–,–,–,–
O=C(OCCCCN1C(=O)c2ccccc2C1=O)c1ccc(S(=O)(=O)N2CCCC2)cc1,17,–,–,–,–,–
Cc1cc(NC(=O)Cn2c(=O)n(CCCCC(=O)NC3CCN(Cc4ccccc4)CC3)c(=O)c3ccccc32)n[nH]1,11,–,–,–,–,–
CCn1c(SCC(=O)Nc2cc(OC)c(OC)c(OC)c2)nnc1-c1cccs1,–,–,–,–,–,–
C=CCNCCCCOc1c(Cl)cc(C)cc1Br,–,–,57,–,–,–
COc1ccc2cc3cc(C(=O)NCCN4CCN(Cc5ccccc5)CC4)oc3nc2c1,–,-6,–,–,–,–
COC(=O)c1ccc(=O)c2nc3/c(=C/O)c(O)cc(=O)c3[nH]c12,·,·,·,45,·,·
Cc1cnccc1CNC(=O)C1CCC(=O)N(Cc2ccc(Cl)cc2)C1 (centres undefined),–,–,–,–,–,–
CN1CCCC(OC(=O)c2cccc(Cl)c2)C1 (centres undefined),12,–,45,–,–,–
CS(=O)(=O)N1CCN(c2ccc(NC(=O)c3cc4ccccc4o3)cc2)CC1,–,–,–,–,–,–
Cc1cccc(C)c1NC(=O)Cn1c(=O)n(CCCC(=O)NC2CCN(Cc3ccccc3)CC2)c(=O)c2ccccc21,–,–,–,–,–,–
Cc1cc(C)c(N2C(=NC(=O)CCCC(=O)O)SC3CS(=O)(=O)CC32)c(C)c1 (centres undefined),–,–,–,–,–,–
CN(C)C(CNc1ncnc2sccc12)c1ccccc1 (centres undefined),–,–,75,–,–,–
COc1ccc2cc(C(=O)/C=C/c3cc(OC)c(O)c(OC)c3)ccc2c1,–,–,–,–,–,–
CCO[C@H]1OC(C(=O)NCc2nc3ccccc3[nH]2)=C[C@@H](C2CC2)[C@@H]1CCCO,–,–,–,–,–,–
CCn1c(=O)n(CCOC)c(=O)c2c3c(sc21)CCCC3,–,-6,–,–,–,–
COc1ccc(CCN(C)C(=O)c2cc(S(=O)(=O)N3CCCCCC3)ccc2OC)cc1OC,–,–,–,–,–,–
CCN(CC(=O)Nc1c(F)cccc1F)C(=O)CCNS(=O)(=O)c1ccccc1C(F)(F)F,–,–,–,–,–,–
O=C(CCc1nc2ccccc2c(=O)[nH]1)N1CCN(c2ccc(F)cc2)CC1,–,–,–,–,–,–

# Screens deposited in PubChem by several laboratories.
